Results taken from ChEMBL document CHEMBL4689842, “EUbOPEN Chemogenomics Library wave 1” (2021).

Legend:
Format in all cases: toxicity, cell-based
[1] = test system: Fibroblast; assay: Incucyte cell viability with human fibroblast; conditions: 10 µM, compound concentration 10 uM; note: filed as whole numbers so only -1 and 0 and 1 occur
[2] = test system: HEK-293T; assay: Incucyte cell viability with HEK293T; conditions: human, 10 µM, compound concentration 10 uM; note: filed as whole numbers so only -1 and 0 and 1 occur
[3] = test system: HEK-293T; assay: Multiplex assay against HEK293T; conditions: human;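 for Population Tubulin-Different-Phenotype (%): share of the cells with healthy nuclei that show this phenotype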
How it was run: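 Four dyes were applied at seeding to live cells: Hoechst33342, BioTracker Green Microtubule Cytoskeleton Dye, MitoTracker Red and Annexin V Alexa Fluor 680. Imaging after compound addition used a CQ1 microscope at 37°C and 5% CO2. CellPathfinder machine-learning gating then sorted cells into Hoechst high-intensity objects or normal cells, normal cells into healthy, pyknosed or fragmented nuclei, and pyknosed cells into mitotic or apoptotic, with tubulin, mitochondrial-mass and membrane-permeability phenotypes given as per cents of healthy-nucleus cells.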

[4] = 6 h, replicate number 1, timepoint 6 hours
[5] = 12 h, replicate number 1, timepoint 12 hours
[6] = 18 h, replicate number 1, timepoint 18 hours
[7] = 24 h, replicate number 1, timepoint 24 hours
[8] = 12 h, 1 µM, compound concentration 1 uM, replicate 1
[9] = 12 h, 1 µM, compound concentration 1 uM, replicate 2
[10] = 12 h, 10 µM, compound concentration 10 uM, replicate 1
[11] = 12 h, 10 µM, compound concentration 10 uM, replicate 2
[12] = 24 h, 1 µM, compound concentration 1 uM, replicate 1
[13] = 24 h, 1 µM, compound concentration 1 uM, replicate 2
[14] = 24 h, 10 µM, compound concentration 10 uM, replicate 1
[15] = 24 h, 10 µM, compound concentration 10 uM, replicate 2
[16] = 48 h, 1 µM, compound concentration 1 uM, replicate 1
[17] = 48 h, 1 µM, compound concentration 1 uM, replicate 2
[18] = 48 h, 10 µM, compound concentration 10 uM, replicate 1
[19] = 48 h, 10 µM, compound concentration 10 uM, replicate 2

C[C@@H](Oc1cc(-n2cnc3ccc(CN4CCN(C)CC4)cc32)sc1C(N)=O)c1ccccc1C(F)(F)F [GSK-461364]
Growth Rate ([1]; 0 h, replicate number 2, timepoint 0 hours): 0 | Growth Rate [1, 4]: 0 | Growth Rate ([1]; 6 h, replicate number 2, timepoint 6 hours): 1 | Growth Rate [1, 5]: 0 | Growth Rate [1, 6]: 0 | Growth Rate [1, 7]: 0 | Growth Rate [2, 4]: 0 | Growth Rate [2, 5]: 0 | Growth Rate [2, 6]: 0 | Growth Rate [2, 7]: 0 | Population Apoptotic (%) [3, 8]: 62% | Population Fragmented Nuclei (%) [3, 8]: 14% | Population Healthy Nuclei (%) [3, 8]: 19% | Population Hoechst High Intensity Objects (%) [3, 8]: 17% | Population Membrane Permeable-Phenotype (%) [3, 8]: 5% | Population Mitochondria Different-Phenotype (%) [3, 8]: 98% | Population Mitotic Cells (%) [3, 8]: 37% | Population Normal (%) [3, 8]: 82% | Population Pyknosed Nuclei (%) [3, 8]: 65% | Population Tubulin-Different-Phenotype (%) [3, 8]: 96% | Total Cell Count [3, 8]: 322 | Population Apoptotic (%) [3, 9]: 27% | Population Fragmented Nuclei (%) [3, 9]: 10% | Population Healthy Nuclei (%) [3, 9]: 33% | Population Hoechst High Intensity Objects (%) [3, 9]: 4% | Population Membrane Permeable-Phenotype (%) [3, 9]: 20% | Population Mitochondria Different-Phenotype (%) [3, 9]: 60% | Population Mitotic Cells (%) [3, 9]: 72% | Population Normal (%) [3, 9]: 95% | Population Pyknosed Nuclei (%) [3, 9]: 56% | Population Tubulin-Different-Phenotype (%) [3, 9]: 71% | Total Cell Count [3, 9]: 142 | Population Apoptotic (%) [3, 10]: 80% | Population Fragmented Nuclei (%) [3, 10]: 16% | Population Healthy Nuclei (%) [3, 10]: 11% | Population Hoechst High Intensity Objects (%) [3, 10]: 22% | Population Membrane Permeable-Phenotype (%) [3, 10]: 7% | Population Mitochondria Different-Phenotype (%) [3, 10]: 100% | Population Mitotic Cells (%) [3, 10]: 19% | Population Normal (%) [3, 10]: 77% | Population Pyknosed Nuclei (%) [3, 10]: 71% | Population Tubulin-Different-Phenotype (%) [3, 10]: 74% | Total Cell Count [3, 10]: 294 | Population Apoptotic (%) [3, 11]: 66% | Population Fragmented Nuclei (%) [3, 11]: 11% | Population Healthy Nuclei (%) [3, 11]: 14% | Population Hoechst High Intensity Objects (%) [3, 11]: 10% | Population Membrane Permeable-Phenotype (%) [3, 11]: 12% | Population Mitochondria Different-Phenotype (%) [3, 11]: 75% | Population Mitotic Cells (%) [3, 11]: 33% | Population Normal (%) [3, 11]: 89% | Population Pyknosed Nuclei (%) [3, 11]: 73% | Population Tubulin-Different-Phenotype (%) [3, 11]: 62% | Total Cell Count [3, 11]: 187 | Population Apoptotic (%) [3, 12]: 66% | Population Fragmented Nuclei (%) [3, 12]: 14% | Population Healthy Nuclei (%) [3, 12]: 22% | Population Hoechst High Intensity Objects (%) [3, 12]: 16% | Population Membrane Permeable-Phenotype (%) [3, 12]: 0% | Population Mitochondria Different-Phenotype (%) [3, 12]: 98% | Population Mitotic Cells (%) [3, 12]: 33% | Population Normal (%) [3, 12]: 83% | Population Pyknosed Nuclei (%) [3, 12]: 62% | Population Tubulin-Different-Phenotype (%) [3, 12]: 96% | Total Cell Count [3, 12]: 321 | Population Apoptotic (%) [3, 13]: 38% | Population Fragmented Nuclei (%) [3, 13]: 8% | Population Healthy Nuclei (%) [3, 13]: 43% | Population Hoechst High Intensity Objects (%) [3, 13]: 3% | Population Membrane Permeable-Phenotype (%) [3, 13]: 12% | Population Mitochondria Different-Phenotype (%) [3, 13]: 54% | Population Mitotic Cells (%) [3, 13]: 61% | Population Normal (%) [3, 13]: 96% | Population Pyknosed Nuclei (%) [3, 13]: 47% | Population Tubulin-Different-Phenotype (%) [3, 13]: 75% | Total Cell Count [3, 13]: 154 | Population Apoptotic (%) [3, 14]: 81% | Population Fragmented Nuclei (%) [3, 14]: 26% | Population Healthy Nuclei (%) [3, 14]: 10% | Population Hoechst High Intensity Objects (%) [3, 14]: 25% | Population Membrane Permeable-Phenotype (%) [3, 14]: 4% | Population Mitochondria Different-Phenotype (%) [3, 14]: 100% | Population Mitotic Cells (%) [3, 14]: 18% | Population Normal (%) [3, 14]: 74% | Population Pyknosed Nuclei (%) [3, 14]: 63% | Population Tubulin-Different-Phenotype (%) [3, 14]: 45% | Total Cell Count [3, 14]: 298 | Population Apoptotic (%) [3, 15]: 86% | Population Fragmented Nuclei (%) [3, 15]: 12% | Population Healthy Nuclei (%) [3, 15]: 25% | Population Hoechst High Intensity Objects (%) [3, 15]: 5% | Population Membrane Permeable-Phenotype (%) [3, 15]: 0% | Population Mitochondria Different-Phenotype (%) [3, 15]: 97% | Population Mitotic Cells (%) [3, 15]: 13% | Population Normal (%) [3, 15]: 94% | Population Pyknosed Nuclei (%) [3, 15]: 62% | Population Tubulin-Different-Phenotype (%) [3, 15]: 63% | Total Cell Count [3, 15]: 207 | Population Apoptotic (%) [3, 16]: 66% | Population Fragmented Nuclei (%) [3, 16]: 22% | Population Healthy Nuclei (%) [3, 16]: 18% | Population Hoechst High Intensity Objects (%) [3, 16]: 22% | Population Membrane Permeable-Phenotype (%) [3, 16]: 2% | Population Mitochondria Different-Phenotype (%) [3, 16]: 95% | Population Mitotic Cells (%) [3, 16]: 33% | Population Normal (%) [3, 16]: 77% | Population Pyknosed Nuclei (%) [3, 16]: 59% | Population Tubulin-Different-Phenotype (%) [3, 16]: 97% | Total Cell Count [3, 16]: 325 | Population Apoptotic (%) [3, 17]: 67% | Population Fragmented Nuclei (%) [3, 17]: 10% | Population Healthy Nuclei (%) [3, 17]: 60% | Population Hoechst High Intensity Objects (%) [3, 17]: 2% | Population Membrane Permeable-Phenotype (%) [3, 17]: 6% | Population Mitochondria Different-Phenotype (%) [3, 17]: 53% | Population Mitotic Cells (%) [3, 17]: 32% | Population Normal (%) [3, 17]: 97% | Population Pyknosed Nuclei (%) [3, 17]: 28% | Population Tubulin-Different-Phenotype (%) [3, 17]: 76% | Total Cell Count [3, 17]: 191 | Population Apoptotic (%) [3, 18]: 77% | Population Fragmented Nuclei (%) [3, 18]: 27% | Population Healthy Nuclei (%) [3, 18]: 4% | Population Hoechst High Intensity Objects (%) [3, 18]: 26% | Population Membrane Permeable-Phenotype (%) [3, 18]: 11% | Population Mitochondria Different-Phenotype (%) [3, 18]: 100% | Population Mitotic Cells (%) [3, 18]: 22% | Population Normal (%) [3, 18]: 73% | Population Pyknosed Nuclei (%) [3, 18]: 68% | Population Tubulin-Different-Phenotype (%) [3, 18]: 55% | Total Cell Count [3, 18]: 287 | Population Apoptotic (%) [3, 19]: 79% | Population Fragmented Nuclei (%) [3, 19]: 12% | Population Healthy Nuclei (%) [3, 19]: 31% | Population Hoechst High Intensity Objects (%) [3, 19]: 10% | Population Membrane Permeable-Phenotype (%) [3, 19]: 0% | Population Mitochondria Different-Phenotype (%) [3, 19]: 98% | Population Mitotic Cells (%) [3, 19]: 20% | Population Normal (%) [3, 19]: 89% | Population Pyknosed Nuclei (%) [3, 19]: 55% | Population Tubulin-Different-Phenotype (%) [3, 19]: 56% | Total Cell Count [3, 19]: 204
